According to ChEMBL document CHEMBL1687738, “Effect of Candida glabrata FKS1 and FKS2 mutations on echinocandin sensitivity and kinetics of 1,3-beta-D-glucan synthase: implication for the existing susceptibility breakpoint” (Antimicrob Agents Chemother, 2009):
≈ marks a conversion by molar mass, not a printed value. Starred links: 1 amine or outer side, 2 acyl side, 3 side chain; linkers in the order of their positions; H or OH if unused. Positions of bridges follow the written chain, without caps; N, C: chain ends. Non-standard residues stand in square brackets, D forms with d. Residues, ends and D or L forms follow the SMILES beside them. *: point of attachment. hTyr(3S-OH,4S-OH,3'-OSO3H) = N[C@H](C(=O)O)[C@H](O)[C@@H](O)c1ccc(O)c(OS(=O)(=O)O)c1; Orn(4R-OH,5R-OH) = O=C([C@H](C[C@@H](O)[C@@H](O)N[*:3])N[*:1])[*:2]; Pro(3S-OH,4S-Me) = C[C@H]1CN[C@H](C(=O)O)[C@H]1O; X1 = CCCCCOc1ccc(-c2cc(-c3ccc(C(=O)*)cc3)no2)cc1; Gln(3R-OH) = NC(=O)C[C@@H](O)[C@H](N)C(=O)O; Hyp = O=C(O)[C@@H]1C[C@@H](O)CN1

Tests used:
[1] = tested on: Nakaseomyces glabratus; assay: Antifungal activity against Candida glabrata isolate 5847 expressing Fks1p S629P mutant and wild type Fks2p by CLSI method in presence of 50% human serum; assay type: functional
In short: (§1)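 Broth microdilution MIC per CLSI M27-A3 in RPMI 1640 supplemented with 50% serum. Caspofungin and micafungin stocks in sterile water; anidulafungin stock in 100% DMSO; stocks kept at −86°C.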

[2] = tested on: Nakaseomyces glabratus; assay: Antifungal activity against Candida glabrata isolate 3169 expressing Fks1p D632E mutant and wild type Fks2p by CLSI method in presence of 50% human serum; assay type: functional; in short: as §1
[3] = tested on: Nakaseomyces glabratus; assay: Antifungal activity against Candida glabrata isolate 3830 expressing wild type Fks1p and Fks2p S663P mutant by CLSI method; assay type: functional
In short: (§2)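 Broth microdilution MIC per CLSI M27-A3 in RPMI 1640 medium without serum. Caspofungin and micafungin stocks in sterile water; anidulafungin stock in 100% DMSO; stocks kept at −86°C.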

[4] = tested on: Nakaseomyces glabratus; assay: Antifungal activity against Candida glabrata isolate 41400 expressing wild type Fks1p and Fks2p D666G mutant by CLSI method; assay type: functional; in short: as §2
[5] = tested on: Nakaseomyces glabratus; assay: Antifungal activity against Candida glabrata isolate 42971 expressing Fks1p D632Y mutant and Fks2p R1377STOP mutant by CLSI method in presence of 50% human serum; assay type: functional; in short: as §1
[6] = target: 1,3-beta-glucan synthase (Candida glabrata, UniProt F5BCZ9, W1375L); assay: Inhibition of Candida glabrata isolate 5416 1,3-beta-D-glucan synthase wild type Fks1p/Fks2p W1375L mutant; parameters: species or system Nakaseomyces glabratus
In short: (§3)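 Cells grown in YPD broth at 35°C with vigorous shaking to early stationary phase. Membrane protein extracted and glucan synthase partially purified by product entrapment. Filtration polymerization assay measured [3H]glucose incorporation into product, started by adding enzyme. Echinocandin serial dilutions spanned 0.01–10,000 ng/ml, with 1% DMSO controls for anidulafungin. IC50 from variable-slope sigmoidal fit.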

[7] = tested on: Nakaseomyces glabratus; assay: Antifungal activity against Candida glabrata isolate 42031 expressing wild type Fks1p and Fks2p D666E mutant by CLSI method in presence of 50% human serum; assay type: functional; in short: as §1
[8] = tested on: Nakaseomyces glabratus; assay: Antifungal activity against Candida glabrata isolate 42971 expressing Fks1p D632Y mutant and Fks2p R1377STOP mutant by CLSI method; assay type: functional; in short: as §2
[9] = target: 1,3-beta-glucan synthase (Candida glabrata, UniProt F5BCZ9, P667T); assay: Inhibition of Candida glabrata isolate 51916 1,3-beta-D-glucan synthase wild type Fks1p/Fks2p P667T mutant; parameters: species or system Nakaseomyces glabratus; in short: as §3
[10] = target: 1,3-beta-glucan synthase component FKS1 (Candida glabrata, UniProt E2GKZ4, D632E); assay: Inhibition of Candida glabrata isolate 3169 1,3-beta-D-glucan synthase Fks1p D632E mutant/wild type Fks2p; parameters: species or system Nakaseomyces glabratus; in short: as §3
Chain of 1,3-beta-glucan synthase component FKS1 (Candida glabrata, UniProt E2GKZ4, D632E) (E2GKZ4 entry or part of it D632E): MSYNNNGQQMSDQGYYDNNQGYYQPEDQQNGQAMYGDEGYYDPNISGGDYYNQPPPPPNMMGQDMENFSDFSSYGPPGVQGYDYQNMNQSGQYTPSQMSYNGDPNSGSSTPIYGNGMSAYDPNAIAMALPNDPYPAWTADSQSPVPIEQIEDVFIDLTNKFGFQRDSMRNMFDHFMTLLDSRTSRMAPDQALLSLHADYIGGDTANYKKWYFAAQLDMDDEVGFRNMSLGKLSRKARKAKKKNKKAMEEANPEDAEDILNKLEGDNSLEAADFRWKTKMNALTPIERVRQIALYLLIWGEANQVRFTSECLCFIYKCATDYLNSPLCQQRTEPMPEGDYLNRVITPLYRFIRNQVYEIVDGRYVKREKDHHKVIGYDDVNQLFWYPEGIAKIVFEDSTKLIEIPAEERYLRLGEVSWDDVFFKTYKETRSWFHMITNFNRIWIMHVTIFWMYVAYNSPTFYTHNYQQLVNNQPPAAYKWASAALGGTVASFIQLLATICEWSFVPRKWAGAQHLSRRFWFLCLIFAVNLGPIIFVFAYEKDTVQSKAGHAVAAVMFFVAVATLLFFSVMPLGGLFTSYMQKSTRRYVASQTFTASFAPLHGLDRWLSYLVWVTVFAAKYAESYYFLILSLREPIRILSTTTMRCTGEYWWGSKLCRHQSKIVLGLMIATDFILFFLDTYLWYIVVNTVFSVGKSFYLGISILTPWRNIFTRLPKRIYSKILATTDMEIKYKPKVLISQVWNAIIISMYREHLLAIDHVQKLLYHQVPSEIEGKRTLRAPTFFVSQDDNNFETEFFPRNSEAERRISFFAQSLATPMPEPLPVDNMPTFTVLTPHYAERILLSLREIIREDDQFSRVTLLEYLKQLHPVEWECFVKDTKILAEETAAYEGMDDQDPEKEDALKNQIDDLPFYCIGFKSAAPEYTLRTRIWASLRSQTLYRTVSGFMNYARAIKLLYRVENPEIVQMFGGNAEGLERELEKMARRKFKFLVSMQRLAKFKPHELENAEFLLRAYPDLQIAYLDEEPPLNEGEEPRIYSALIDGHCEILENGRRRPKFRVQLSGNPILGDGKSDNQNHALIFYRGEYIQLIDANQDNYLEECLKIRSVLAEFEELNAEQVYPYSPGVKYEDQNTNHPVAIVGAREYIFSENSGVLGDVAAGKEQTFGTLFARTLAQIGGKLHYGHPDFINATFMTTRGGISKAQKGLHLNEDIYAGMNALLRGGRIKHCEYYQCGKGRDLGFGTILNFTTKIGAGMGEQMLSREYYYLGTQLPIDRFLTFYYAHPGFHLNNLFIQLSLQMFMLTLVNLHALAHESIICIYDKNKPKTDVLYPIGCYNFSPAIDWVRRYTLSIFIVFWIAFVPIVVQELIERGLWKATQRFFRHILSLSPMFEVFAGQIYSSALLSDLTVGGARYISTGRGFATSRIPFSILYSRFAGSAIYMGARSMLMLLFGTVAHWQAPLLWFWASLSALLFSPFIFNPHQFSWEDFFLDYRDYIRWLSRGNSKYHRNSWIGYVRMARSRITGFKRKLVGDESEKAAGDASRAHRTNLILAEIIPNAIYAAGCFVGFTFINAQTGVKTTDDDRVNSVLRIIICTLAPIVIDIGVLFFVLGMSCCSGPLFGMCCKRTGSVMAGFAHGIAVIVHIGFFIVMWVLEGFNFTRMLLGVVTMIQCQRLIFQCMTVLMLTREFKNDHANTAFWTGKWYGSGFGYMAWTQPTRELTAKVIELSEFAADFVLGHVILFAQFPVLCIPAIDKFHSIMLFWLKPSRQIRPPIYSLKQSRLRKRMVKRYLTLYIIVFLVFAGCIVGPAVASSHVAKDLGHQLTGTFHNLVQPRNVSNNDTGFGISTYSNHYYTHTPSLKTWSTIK

[11] = tested on: Nakaseomyces glabratus; assay: Antifungal activity against Candida glabrata isolate 41026 expressing wild type Fks1p and Fks2p F659S mutant by CLSI method in presence of 50% human serum; assay type: functional; in short: as §1
[12] = tested on: Nakaseomyces glabratus; assay: Antifungal activity against Candida glabrata isolate 218 expressing wild type Fks1p and Fks2p by CLSI method; assay type: functional; in short: as §2
[13] = tested on: Nakaseomyces glabratus; assay: Antifungal activity against Candida glabrata isolate 31498 expressing wild type Fks1p and Fks2p F659 deletion mutant by CLSI method; assay type: functional; in short: as §2
[14] = target: 1,3-beta-glucan synthase (Candida glabrata, UniProt F5BCZ9, F659S); assay: Inhibition of Candida glabrata isolate 41026 1,3-beta-D-glucan synthase wild type Fks1p/Fks2p F659S mutant; parameters: species or system Nakaseomyces glabratus; in short: as §3
[15] = tested on: Nakaseomyces glabratus; assay: Antifungal activity against Candida glabrata isolate 3168 expressing wild type Fks1p and Fks2p by CLSI method in presence of 50% human serum; assay type: functional; in short: as §1
[16] = tested on: Nakaseomyces glabratus; assay: Antifungal activity against Candida glabrata isolate 21900 expressing Fks1p D632G mutant and wild type Fks2p by CLSI method; assay type: functional
[17] = tested on: Nakaseomyces glabratus; assay: Antifungal activity against Candida glabrata isolate 42997 expressing Fks1p F625S mutant and wild type Fks2p by CLSI method; assay type: functional; in short: as §2
[18] = target: 1,3-beta-glucan synthase (Candida glabrata, UniProt F5BCZ9, F659V); assay: Inhibition of Candida glabrata isolate 234 1,3-beta-D-glucan synthase wild type Fks1p/Fks2p F659V mutant; parameters: species or system Nakaseomyces glabratus; in short: as §3
[19] = tested on: Nakaseomyces glabratus; assay: Antifungal activity against Candida glabrata ATCC 90030 expressing wild type Fks1p and Fks2p by CLSI method; assay type: functional
In short: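 Broth microdilution MIC per CLSI M27-A3 in RPMI 1640 medium, also run in RPMI 1640 with 50% serum. Wild-type control strain. Caspofungin and micafungin dissolved in sterile distilled water and anidulafungin in 100% DMSO; stock solutions stored at −86°C. Geometric means used to compare MICs.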

[20] = tested on: Nakaseomyces glabratus; assay: Ratio of IC50 for Candida glabrata wild type 1,3-beta-glucan synthase to IC50 for Candida glabrata 1,3-beta-glucan synthase mutant
[21] = tested on: Nakaseomyces glabratus; assay: Antifungal activity against Candida glabrata isolate 41400 expressing wild type Fks1p and Fks2p D666G mutant by CLSI method in presence of 50% human serum; assay type: functional; in short: as §1
[22] = tested on: Nakaseomyces glabratus; assay: Antifungal activity against Candida glabrata isolate 5416 expressing wild type Fks1p and Fks2p W1375L mutant by CLSI method; assay type: functional; in short: as §2
[23] = tested on: Nakaseomyces glabratus; assay: Antifungal activity against Candida glabrata isolate 5847 expressing Fks1p S629P mutant and wild type Fks2p by CLSI method; assay type: functional; in short: as §2
[24] = target: 1,3-beta-glucan synthase (Candida glabrata, UniProt F5BCZ9, S663P); assay: Inhibition of Candida glabrata isolate 3830 1,3-beta-D-glucan synthase wild type Fks1p/Fks2p S663P mutant; parameters: species or system Nakaseomyces glabratus; in short: as §3
[25] = tested on: Nakaseomyces glabratus; assay: Antifungal activity against Candida glabrata isolate 51916 expressing wild type Fks1p and Fks2p P667T mutant by CLSI method; assay type: functional; in short: as §2
[26] = tested on: Nakaseomyces glabratus; assay: Antifungal activity against Candida glabrata isolate 3169 expressing Fks1p D632E mutant and wild type Fks2p by CLSI method; assay type: functional; in short: as §2
[27] = Inhibition of Candida glabrata isolate 3168 wild type 1,3-beta-D-glucan synthase; parameters: species or system Nakaseomyces glabratus; in short: as §3
[28] = tested on: Nakaseomyces glabratus; assay: Antifungal activity against Candida glabrata isolate 42997 expressing Fks1p F625S mutant and wild type Fks2p by CLSI method in presence of 50% human serum; assay type: functional; in short: as §1
[29] = tested on: Nakaseomyces glabratus; assay: Antifungal activity against Candida glabrata isolate 21900 expressing Fks1p D632G mutant and wild type Fks2p by CLSI method in presence of 50% human serum; assay type: functional; in short: as §1
[30] = tested on: Nakaseomyces glabratus; assay: Antifungal activity against Candida glabrata isolate 31498 expressing wild type Fks1p and Fks2p F659 deletion mutant by CLSI method in presence of 50% human serum; assay type: functional; in short: as §1
[31] = target: 1,3-beta-glucan synthase (Candida glabrata, UniProt F5BCZ9, D666E); assay: Inhibition of Candida glabrata isolate 42031 1,3-beta-D-glucan synthase wild type Fks1p/Fks2p D666E mutant; parameters: species or system Nakaseomyces glabratus; in short: as §3
[32] = target: 1,3-beta-glucan synthase component FKS1 (Candida glabrata, UniProt E2GKZ4, D632G); assay: Inhibition of Candida glabrata isolate 21900 1,3-beta-D-glucan synthase Fks1p D632G mutant/wild type Fks2p; parameters: species or system Nakaseomyces glabratus; in short: as §3
Chain of 1,3-beta-glucan synthase component FKS1 (Candida glabrata, UniProt E2GKZ4, D632G) (E2GKZ4 entry or part of it D632G): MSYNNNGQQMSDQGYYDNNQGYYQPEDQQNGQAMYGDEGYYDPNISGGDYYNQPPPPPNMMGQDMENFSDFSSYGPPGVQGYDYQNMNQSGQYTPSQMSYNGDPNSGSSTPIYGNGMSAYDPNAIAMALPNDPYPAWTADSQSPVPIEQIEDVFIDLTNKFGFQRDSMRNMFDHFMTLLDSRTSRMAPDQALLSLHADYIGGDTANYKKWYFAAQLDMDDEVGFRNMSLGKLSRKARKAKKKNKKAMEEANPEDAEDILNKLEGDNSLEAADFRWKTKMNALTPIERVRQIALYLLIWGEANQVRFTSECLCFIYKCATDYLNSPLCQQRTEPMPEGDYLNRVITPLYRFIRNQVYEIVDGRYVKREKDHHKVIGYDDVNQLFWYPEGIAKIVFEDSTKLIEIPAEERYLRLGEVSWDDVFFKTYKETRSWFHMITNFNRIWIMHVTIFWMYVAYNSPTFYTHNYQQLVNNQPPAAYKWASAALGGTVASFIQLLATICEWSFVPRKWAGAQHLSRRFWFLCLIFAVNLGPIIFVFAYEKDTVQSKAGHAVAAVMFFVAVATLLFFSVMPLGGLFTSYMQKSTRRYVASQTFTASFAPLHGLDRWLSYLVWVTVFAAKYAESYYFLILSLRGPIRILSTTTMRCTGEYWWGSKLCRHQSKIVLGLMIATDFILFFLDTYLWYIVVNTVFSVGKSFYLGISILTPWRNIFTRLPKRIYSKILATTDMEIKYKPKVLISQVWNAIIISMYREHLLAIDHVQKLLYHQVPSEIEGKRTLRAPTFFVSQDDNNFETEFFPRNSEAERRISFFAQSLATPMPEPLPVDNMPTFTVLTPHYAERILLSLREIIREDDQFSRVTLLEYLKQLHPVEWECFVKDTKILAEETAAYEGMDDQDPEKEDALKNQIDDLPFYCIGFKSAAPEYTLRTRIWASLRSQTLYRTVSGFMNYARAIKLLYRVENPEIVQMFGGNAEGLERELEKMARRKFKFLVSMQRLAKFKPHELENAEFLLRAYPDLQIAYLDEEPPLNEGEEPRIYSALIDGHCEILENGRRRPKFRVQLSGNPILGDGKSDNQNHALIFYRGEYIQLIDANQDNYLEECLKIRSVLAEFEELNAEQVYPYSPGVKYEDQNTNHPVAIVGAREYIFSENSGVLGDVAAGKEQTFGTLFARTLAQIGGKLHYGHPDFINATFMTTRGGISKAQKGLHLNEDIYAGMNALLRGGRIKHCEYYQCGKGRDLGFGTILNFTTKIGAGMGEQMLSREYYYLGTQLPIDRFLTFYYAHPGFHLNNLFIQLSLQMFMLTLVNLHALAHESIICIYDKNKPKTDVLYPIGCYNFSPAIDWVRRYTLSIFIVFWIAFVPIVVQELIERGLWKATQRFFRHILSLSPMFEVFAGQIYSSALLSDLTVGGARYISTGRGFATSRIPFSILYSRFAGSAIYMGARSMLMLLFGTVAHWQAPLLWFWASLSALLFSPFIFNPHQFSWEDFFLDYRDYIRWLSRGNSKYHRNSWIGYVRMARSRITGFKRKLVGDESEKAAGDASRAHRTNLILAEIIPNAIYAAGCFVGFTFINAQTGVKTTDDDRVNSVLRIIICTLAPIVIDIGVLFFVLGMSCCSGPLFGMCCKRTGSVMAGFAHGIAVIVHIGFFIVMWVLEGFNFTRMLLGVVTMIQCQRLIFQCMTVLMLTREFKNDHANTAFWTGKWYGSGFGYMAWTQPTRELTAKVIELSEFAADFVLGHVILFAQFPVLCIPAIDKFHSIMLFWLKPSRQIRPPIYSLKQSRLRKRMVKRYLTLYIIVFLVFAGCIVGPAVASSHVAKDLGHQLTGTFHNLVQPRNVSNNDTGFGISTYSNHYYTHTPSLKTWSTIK

[33] = Inhibition of Candida glabrata isolate 218 wild type 1,3-beta-D-glucan synthase; parameters: species or system Nakaseomyces glabratus; in short: as §3
[34] = tested on: Nakaseomyces glabratus; assay: Antifungal activity against Candida glabrata isolate 218 expressing wild type Fks1p and Fks2p by CLSI method in presence of 50% human serum; assay type: functional; in short: as §1

## CCCCCOc1ccc(-c2cc(-c3ccc(C(=O)N[C@H]4C[C@@H](O)[C@@H](O)NC(=O)[C@@H]5[C@@H](O)[C@@H](C)CN5C(=O)[C@H]([C@H](O)CC(N)=O)NC(=O)[C@H]([C@H](O)[C@@H](O)c5ccc(O)c(OS(=O)(=O)O)c5)NC(=O)[C@@H]5C[C@@H](O)CN5C(=O)[C@H]([C@@H](C)O)NC4=O)cc3)no2)cc1 [MICAFUNGIN] (X1-[Orn(4R-OH,5R-OH)]T[Hyp][hTyr(3S-OH,4S-OH,3'-OSO3H)][Gln(3R-OH)][Pro(3S-OH,4S-Me)]; lactam 1-C)
[1]
  MIC: 8 µg/mL
[2]
  MIC: 8 µg/mL
[3]
  MIC: 1 µg/mL (≈ 0.787 µM)
[4]
  MIC: 0.12 µg/mL (≈ 0.0945 µM)
[5]
  MIC: 8 µg/mL
[6]
  IC50: 39.9 nM
[7]
  MIC: 4 µg/mL
[8]
  MIC: 1 µg/mL (≈ 0.787 µM)
[9]
  IC50: 87.3 nM
[10]
  IC50: 350 nM
[11]
  MIC: 16 µg/mL
[12]
  MIC: 0.12 µg/mL (≈ 0.0945 µM)
[13]
  MIC: 4 µg/mL (≈ 3.15 µM)
[14]
  IC50: 840 nM
[15]
  MIC: 0.5 µg/mL
[16]
  MIC: 0.5 µg/mL (≈ 0.394 µM)
[17]
  MIC: 0.5 µg/mL (≈ 0.394 µM)
[18]
  IC50: 89.3 nM
[19]
  MIC: 0.03 µg/mL (≈ 0.0236 µM)
[20]
  Ratio IC50: 60
[21]
  MIC: 4 µg/mL
[22]
  MIC: 0.25 µg/mL (≈ 0.197 µM)
[23]
  MIC: 2 µg/mL (≈ 1.57 µM)
[24]
  IC50: 2020 nM
[25]
  MIC: 0.4 µg/mL (≈ 0.315 µM)
[26]
  MIC: 2.52 µg/mL (≈ 1.98 µM)
[27]
  IC50: 1.29 ng/mL (≈ 0.00102 µM)
[28]
  MIC: 4 µg/mL
[29]
  MIC: 8 µg/mL
[30]
  MIC: 8 µg/mL
[31]
  IC50: 69.8 nM
[32]
  IC50: 270 nM
[33]
  IC50: 0.56 ng/mL (≈ 0.000441 µM)
[34]
  MIC: 1 µg/mL
